Consider four compounds from publication PMC3972761 (Chemistry & biology, 2008).

Marks after values point to notes of the source that are not given here.

One experiment concerns recombinant MGL. Particulars: read-out: IC50, recombinant MGL; time-dependent; ref Alexander and Cravatt, 2006; cited from earlier work.
Another experiment concerns the target T1, purified hMGL (Homo sapiens, UniProt Q99685).
T1 sequence (Q99685 1-303): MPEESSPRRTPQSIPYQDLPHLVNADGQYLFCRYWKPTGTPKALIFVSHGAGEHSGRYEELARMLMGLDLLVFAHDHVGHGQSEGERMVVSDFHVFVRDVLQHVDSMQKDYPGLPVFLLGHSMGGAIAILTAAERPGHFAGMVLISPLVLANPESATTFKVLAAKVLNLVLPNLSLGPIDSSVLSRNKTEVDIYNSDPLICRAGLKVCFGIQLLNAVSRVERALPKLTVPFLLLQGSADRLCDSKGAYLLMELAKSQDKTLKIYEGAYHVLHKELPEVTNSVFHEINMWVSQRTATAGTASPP
The experiment can be described thus: Inhibition of purified hMGL at fixed inhibitor:hMGL molar ratios. It is filed as biochemical. Particulars: for hMGL Inhibition (%) 10 min: 50 μM AHMMCE, 1 hr preincubation.

In a further experiment the target is T2, hMGL cysteine residues (Homo sapiens, UniProt Q99685).
T2 sequence (Q99685 1-303): T1 sequence (Q99685 1-303)
The experiment in a line: MALDI-TOF MS of tryptic digest of NAM-treated hMGL. Particulars: for Relative Alkylation of Cys39: percent alkylation of Cys39 relative to Cys208. The essentials: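 Purified His-tagged hMGL (3 μM) was incubated 1 hr at room temperature in 10 mM Tris-HCl pH 8.0 with test compound at set molar ratios. It was desalted into 50 mM ammonium bicarbonate with 0.02% CYMAL, pH 8.0, then trypsin-digested overnight, either directly or after DTT (17 mM, 30 min) and iodoacetamide (55 mM, 1 hr, dark). Digests were analysed by MALDI-TOF MS with CHCA matrix.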

Experiment [1] addresses T3, hMGL (recombinant hexa-histidine-tagged human MGL) (Homo sapiens, UniProt Q99685).
T3 sequence (Q99685 1-303): T1 sequence (Q99685 1-303)
The experiment in a line: Fluorescence-based AHMMCE hydrolysis assay, E. coli lysate containing hMGL. The class given is biochemical. Particulars: for hMGL inhibition potency (in words): E. coli lysate containing hMGL, 3-hr incubation, AHMMCE. In short, it runs like this: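 Test compound was preincubated 15 min at room temperature with E. coli lysate containing hMGL (175 ng total protein) in 50 mM Tris-HCl pH 7.4 with 8% DMSO. AHMMCE was then added (20 μM final) and fluorescence (360/460 nm) read every 15 min for 3 hr. HMC formed at 2 h was quantified against an HMC standard curve, and IC50 was fitted by nonlinear regression.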

The mark [2] stands for this setting: inhibitor:hMGL molar ratio 3.3:1.
[3] abbreviates: inhibitor:hMGL molar ratio 8.3:1.

On to LY2183240, for which the IC50 – broadly, the concentration that inhibits the measured activity by half – in the experiment on recombinant MGL was ~5.3 nM.

As to `CCCCC/C=C\C/C=C\C/C=C\C/C=C\CCCCN1C(=O)C=CC1=O` [NAM, N-arachidonylmaleimide], the “hMGL Inhibition (%) 10 min” value on purified hMGL (inhibitor:hMGL molar ratio 1:1) is 51%; at purified hMGL (setting [2]), 80%; at purified hMGL (setting [3]) it was 82%; on purified hMGL (inhibitor:hMGL molar ratio 33:1), 84%. Further, the “hMGL inhibition achieved with partial alkylation of Cys215 and/or Cys249” value at purified hMGL (molar ratio not stated at the place) is recorded as ~ 80%. For the same compound, the “Relative Alkylation of Cys208” value is recorded as 0% at hMGL cysteine residues (NAM:hMGL ratio 8.3:1) and 0% ^(a) on hMGL cysteine residues (NAM:hMGL ratio 33:1, relative to Cys39/Cys208 pair). Also, the “Relative Alkylation of Cys39” value at hMGL cysteine residues (NAM:hMGL ratio 8.3:1) is recorded as 0%; at hMGL cysteine residues (NAM:hMGL ratio 33:1), 100% ^(a). In addition, the “hMGL inhibition potency (in words)” value in experiment [1] was “markedly less potent”. In addition, the “extent of hMGL inhibition at large molar excesses” value in experiment [1] (large molar NAM excesses (Figure 1C)) is “completely”.

Consider `CN(C)C(=O)n1nnnc1Cc1ccc(-c2ccccc2)cc1` [AM6702, 5-((biphenyl-4-yl)methyl)-N,N-dimethyl-1H-tetrazole-1-carboxamide], for which the “hMGL inhibition potency (in words)” value in experiment [1] is “nM range”.

As for `CN(C)C(=O)n1nnc(Cc2ccc(-c3ccccc3)cc2)n1` [AM6701, 5-((biphenyl-4-yl)methyl)-N,N-dimethyl-2H-tetrazole-2-carboxamide], the “hMGL Inhibition (%) 10 min” value at purified hMGL (inhibitor:hMGL molar ratio 1:1) is recorded as 72%; at purified hMGL (setting [2]) it was 85%; at purified hMGL (setting [3]) it was 91%.
